Source: the array DNA melting data of Ke et al. (doi:10.1101/2024.01.08.574731)

What was measured:
[1] = melting temperature; fluorescence melt of hairpins on a sequencing array, two-state fit, raised by 9.35 °C to match UV melts; conditions: sodium 0.088 M
Outline: (§1)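 Folding enthalpy and melting temperature were estimated with bootstrapped two-state fits and combined across four replicates by inverse-variance weighting, with fitted temperatures raised by 9.35 °C to match UV melts. The data were Cy3 fluorescence of library hairpins, with annealed Cy3 and quencher oligos, on a sequenced MiSeq flow cell in 50 mM Na-HEPES pH 8.0, 25 mM NaCl, imaged in 2.5 °C steps up to 60 °C and normalised to pre-quench Cy3 and control constructs.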

[2] = folding enthalpy; higher = less favourable; fluorescence melt of hairpins on a sequencing array, two-state fit; conditions: sodium 0.088 M
Outline: as §1

Sequence	Tm [1]	folding enthalpy [2]
GCGAGGTTTCGC ((((....))))	49.4 °C	-16 kcal/mol
GCGAGTCGAAAGACCCGC (((.(((....))).)))	57.3 °C	-48.2 kcal/mol
GCGAGTGCGAAAGCACGC (((..(((....))))))	59 °C	-9.67 kcal/mol
GCGAGTGGAAACATTCGC ((((.((....)).))))	53.2 °C	-35 kcal/mol
GCGAGTGTCGC ((((...))))	47 °C	-13.9 kcal/mol
GCGATACATCGC ((((....))))	55.7 °C	-27.5 kcal/mol
GCGATACTCGC ((((...))))	49.3 °C	-22.8 kcal/mol
GCGATAGTCGC ((((...))))	52.5 °C	-14 kcal/mol
GCGATATATCGC ((((....))))	55.6 °C	-25.9 kcal/mol
GCGATCCGAAAGGACCGC (((.(((....))).)))	63.2 °C	-36.1 kcal/mol
GCGATCGAAAGATACGC ((((((....))).)))	50.1 °C	-25.5 kcal/mol
GCGATCGAAAGATAGCGC ((((((....)))..)))	55.5 °C	-30.8 kcal/mol
GCGATCGAAAGATTACGC ((((((....)))..)))	42 °C	-30.4 kcal/mol
GCGATCGAAAGATTCCGC ((((((....)))..)))	33.7 °C	-23.8 kcal/mol
GCGATCGAAAGATTTCGC ((((((....)))..)))	39.8 °C	-26.4 kcal/mol
GCGATCGGAAACGACCGC (((.(((....))).)))	55.5 °C	-48.9 kcal/mol
GCGATCGGAAACGATTGC ((.((((....)))).))	56.3 °C	-43.5 kcal/mol
GCGATGAGTCGC ((((....))))	54.8 °C	-30.5 kcal/mol
GCGATGATTCGC ((((....))))	50.9 °C	-23.3 kcal/mol
GCGATGCCGAAAGGCCGC (((..(((....))))))	59.3 °C	-18 kcal/mol
GCGATGCGAAAGCAGTGC ((..(((....)))..))	58.3 °C	-22.7 kcal/mol
GCGATGCGAAAGCCGCGC (((..((....))..)))	64.7 °C	-27.7 kcal/mol
GCGATGCGAAAGCCTAGC ((.(.((....)).).))	45 °C	-21.8 kcal/mol
GCGATGCGAAAGCGACGC (((..((....))..)))	65.7 °C	-29.5 kcal/mol

Sequence	Tm [1]	folding enthalpy [2]
GCGATGCGAAAGCGCCGC (((..((....))..)))	62.1 °C	-30.5 kcal/mol
GCGATGCGAAAGCTACGC (((..((....))..)))	65 °C	-18.1 kcal/mol
GCGATGCGAAAGCTCCGC (((..((....))..)))	52.5 °C	-19.9 kcal/mol
GCGATGCGAAAGCTTGGC ((.(.((....)).).))	43.8 °C	-15.1 kcal/mol
GCGATGGGAAACCATCAC (.(((((....))))).)	43.1 °C	-15.9 kcal/mol
GCGATGGGAAACCGTCGC ((((.((....)).))))	58.9 °C	-50.2 kcal/mol
GCGATGGGAAACTATCGC (((((.(....).)))))	55.9 °C	-42 kcal/mol
GCGATGGGTCGC ((((....))))	54.4 °C	-23.4 kcal/mol
GCGATGGTTCGC ((((....))))	49.8 °C	-24.5 kcal/mol
GCGATGTCGAAAGACCGC (((..(((....))))))	51 °C	-29.5 kcal/mol
GCGATGTCTCGC ((((....))))	48.6 °C	-19.6 kcal/mol
GCGATGTTCGC ((((...))))	49.9 °C	-18.5 kcal/mol
GCGATTGCGAAAGCACGC (((..(((....))))))	51.4 °C	-20.1 kcal/mol
GCGATTGGAAACAACCGC (((.(((....))).)))	48.4 °C	-32.7 kcal/mol
GCGATTGTCGC ((((...))))	48.2 °C	-19.6 kcal/mol
GCGCAAGGAAACCTACGC (((.(.(....).).)))	34.6 °C	-16.4 kcal/mol
GCGCACGAAAGTGACCGC ((((((....)))..)))	48.4 °C	-21.9 kcal/mol
GCGCACGAAAGTGCCGC ((((((....))).)))	62 °C	-17.5 kcal/mol
GCGCACGAAAGTGCTCGC ((((((....)))..)))	48.4 °C	-13.5 kcal/mol
GCGCACGAAAGTGTCCGC ((((((....)))..)))	48 °C	-18.6 kcal/mol
GCGCACGGAAACGTACGC (((.(((....))).)))	56 °C	-44.3 kcal/mol
GCGCAGCGAAAGCAGGGC ((.(.((....)).).))	51.2 °C	-10.2 kcal/mol
GCGCAGCGAAAGCATCGC (((..((....))..)))	47.4 °C	-9.43 kcal/mol
GCGCAGCGAAAGCCGAGC ((.(.((....)).).))	46.7 °C	-9.37 kcal/mol

Sequence	Tm [1]	folding enthalpy [2]
GCGCAGCGAAAGCTCAGC ((..(((....)))..))	41 °C	-7.58 kcal/mol
GCGCAGGGAAACCCACGC (((..((....))..)))	43.9 °C	-26.7 kcal/mol
GCGCAGGGAAACTTGCGC (((((.(....).)))))	60.2 °C	-43.4 kcal/mol
GCGCATCGAAAGATCCGC (((.(((....))).)))	47.8 °C	-28.5 kcal/mol
GCGCATGGAAACACGCAC (.((.((....)).)).)	29 °C	-13.8 kcal/mol
GCGCCACCGAAAGGTCGC (((..(((....))))))	51.4 °C	-23.5 kcal/mol
GCGCCAGGAAACCGGCGC (((((.(....).)))))	69.1 °C	-22.8 kcal/mol
GCGCCAGGAAACTAGCGC ((((.((....)).))))	52.5 °C	-42.1 kcal/mol
GCGCCAGGAAACTGGTGC ((.((((....)))).))	65 °C	-30.6 kcal/mol
GCGCCCGGAAACAGGCGC (((((.(....).)))))	66.7 °C	-31.7 kcal/mol
GCGCCGCGAAAGCAGGGC ((.(.((....)).).))	57.4 °C	-13.1 kcal/mol
GCGCCGCGAAAGCCGGGC ((.(.((....)).).))	55.3 °C	-15.8 kcal/mol
GCGCCGCGAAAGCGCCGC (((.(((....))).)))	65.2 °C	-22.4 kcal/mol
GCGCCTCGAAAGAGCCGC (((.(((....))).)))	52.2 °C	-37.9 kcal/mol
GCGCGACGAAAGTCACGC (((.(((....))).)))	68.9 °C	-36.3 kcal/mol
GCGCGAGCGAAAGCTCGC (((..(((....))))))	69.1 °C	-6.17 kcal/mol
GCGCGAGGAAACCCGCGC (((((.(....).)))))	69.1 °C	-33.8 kcal/mol
GCGCGCCCGAAAGGGCGC (((..(((....))))))	68.4 °C	-4.64 kcal/mol
GCGCGCGAAAGCGAACGC ((((((....)))..)))	60 °C	-22.9 kcal/mol
GCGCGCGAAAGCGCCCGC ((((((....)))..)))	45.8 °C	-9.74 kcal/mol
GCGCGCGAAAGCGGCCGC ((((((....)))..)))	59 °C	-15.3 kcal/mol
GCGCGCGAAAGCGTACGC ((((((....)))..)))	61.5 °C	-17.5 kcal/mol
GCGCGGCGAAAGCCATGC ((..(((....)))..))	53.3 °C	-16.4 kcal/mol
GCGCGGCGAAAGCCTTGC ((..(((....)))..))	46.1 °C	-16 kcal/mol

Sequence	Tm [1]	folding enthalpy [2]
GCGCGGGGAAACCCGCAC (.(((((....))))).)	53.9 °C	-8.32 kcal/mol
GCGCTACCGAAAGGTCGC (((..(((....))))))	51.4 °C	-30.8 kcal/mol
GCGCTACGAAAGTACCGC (((.(((....))).)))	48.5 °C	-36.1 kcal/mol
GCGCTCCGAAAGGATCGC (((.(((....))).)))	59.2 °C	-41 kcal/mol
GCGCTCGAAAGAGCCCGC ((((((....)))..)))	43.4 °C	-11.8 kcal/mol
GCGCTCGAAAGAGGCCGC ((((((....)))..)))	47.5 °C	-16.5 kcal/mol
GCGCTCGAAAGAGTTCGC ((((((....)))..)))	43.8 °C	-22.1 kcal/mol
GCGCTCGGAAACAAGCGC (((((.(....).)))))	55.9 °C	-46.7 kcal/mol
GCGCTCGGAAACGAGCAC (.(((((....))))).)	51.5 °C	-10.4 kcal/mol
GCGCTCGGAAACGGGTGC ((.(.((....)).).))	51.6 °C	-53.1 kcal/mol
GCGCTGACGAAAGTCCGC (((..(((....))))))	51 °C	-25.1 kcal/mol
GCGCTGCGAAAGCCGTGC ((.(.((....)).).))	51.9 °C	-21.5 kcal/mol
GCGCTGCGAAAGCGGTGC ((.(.((....)).).))	66.7 °C	-31.8 kcal/mol
GCGCTGGGAAACTAGCGC (((((.(....).)))))	67.1 °C	-32.4 kcal/mol
GCGCTTCGAAAGAATCGC (((.(((....))).)))	51.8 °C	-41.3 kcal/mol
GCGCTTGGAAACAGGCGC ((((.((....)).))))	61.7 °C	-40.6 kcal/mol
GCGGAAACCCGC ((((....))))	50.2 °C	-20.9 kcal/mol
GCGGAAAGCCGC ((((....))))	48.5 °C	-16.3 kcal/mol
GCGGAAATCCGC ((((....))))	51.6 °C	-20.4 kcal/mol
GCGGAACGAAAGTTGCGC (((.(((....))).)))	67.9 °C	-35.6 kcal/mol
GCGGAACGAAAGTTTCGC (((.(((....))).)))	64.8 °C	-51.9 kcal/mol
